Source: PubChem (The Scripps Research Institute Molecular Screening Center)
Only some compounds are listed: those with a hit (about 1.9% of all), similar ones and a draw of the others.
HGIII-sPLA2 inh – human group III sPLA2 inhibitors, primary screen, biochemical, QFRET, BODIPY PC-A2 liposome substrate. QFRET BODIPY PC-A2 liposome hydrolysis, fluorescence. 0.56% of 370,000 active. inhibition, % at 12.2 µM. Group 3 secretory phospholipase A2 (Homo sapiens), Q9NZ20;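 active = inhibition above mean plus 3 SD of compounds lying within the high and low control bounds, cut at about 19% in these data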;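 note: 0% = median of test compound wells and 100% = no enzyme DMSO wells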
Target sequence (Q9NZ20 whole entry, looked up): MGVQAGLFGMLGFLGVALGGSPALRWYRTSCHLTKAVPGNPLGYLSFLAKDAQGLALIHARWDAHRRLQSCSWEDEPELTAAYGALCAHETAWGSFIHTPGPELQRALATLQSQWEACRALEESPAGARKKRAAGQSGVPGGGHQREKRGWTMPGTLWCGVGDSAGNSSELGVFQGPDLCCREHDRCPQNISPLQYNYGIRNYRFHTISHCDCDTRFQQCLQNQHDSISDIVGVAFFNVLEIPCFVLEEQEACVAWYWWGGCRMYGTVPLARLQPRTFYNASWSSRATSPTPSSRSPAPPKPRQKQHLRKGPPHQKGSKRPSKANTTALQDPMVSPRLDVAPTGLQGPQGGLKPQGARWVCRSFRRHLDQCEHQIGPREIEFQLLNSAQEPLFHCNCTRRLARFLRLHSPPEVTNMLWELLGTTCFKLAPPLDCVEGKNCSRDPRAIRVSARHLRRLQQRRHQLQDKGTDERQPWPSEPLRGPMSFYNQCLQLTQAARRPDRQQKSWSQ
ASAP1 inh – inhibitors of human ASAP1 ArfGAP activity, primary screen, biochemical, fluorescence polarization | ASAP1-stimulated ARF1 GTP hydrolysis, GDP FP detection | inhibition, % at 16.5 µM | Arf-GAP with SH3 domain, ANK repeat and PH domain-containing protein 1 (Homo sapiens), … | 0.19% of 360,000 active; in the data active = inhibition above about 25%;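 note: 0% = vehicle with enzyme and substrate and 100% = no enzyme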
ARFGAP1 inh – inhibitors of rat ARFGAP1 GAP activity, primary screen, biochemical, fluorescence polarization, GDP tracer | ADP-ribosylation factor GTPase-activating protein 1 (Rattus norvegicus), Q62848 | Arfgap1-stimulated ARF1 GTP hydrolysis, GDP FP detection | inhibition, % at 16.5 µM | 0.26% of 360,000 active;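 active = inhibition above a per-plate limit, mean inhibition of low control wells plus 3 SD, cut at about 25% in these data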;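 note: 0% = DMSO wells with enzyme and 100% = wells lacking Arfgap1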
Target sequence (Q62848 1-136 limits assumed): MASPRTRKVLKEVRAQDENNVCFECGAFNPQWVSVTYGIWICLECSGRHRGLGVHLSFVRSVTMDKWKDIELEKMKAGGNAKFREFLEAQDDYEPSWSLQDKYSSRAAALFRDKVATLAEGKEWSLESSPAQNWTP
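Material – truncated rat Arfgap1 GAP domain · Buffer or medium – HEPES-based buffer, pH 7.5 · Reagent – human ARF1(Δ1-17)-GTP substrate · Dosing – 16.5 µM single point, 1.26% DMSO · Schedule – GTP hydrolysis reaction 2 h at 25 °C · Technique – GDP detection by fluorescence polarization · Benchmarks – No-Arfgap1 wells (100%) versus DMSO full-reaction wells (0%) · Repeats – single replicate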
PLCg1 inh – PLC-gamma1 enzyme inhibitors, primary screen, biochemical, fluorescence, purified enzyme; 0.84% of 370,000 active; 1-phosphatidylinositol 4,5-bisphosphate phosphodiesterase gamma-1 (Homo sapiens), P19174; AID 720700, 2013; fluorogenic substrate; inhibition, % at 12.2 µM
PLC-beta3 inh – human PLC-beta3 inhibitors, primary screen, biochemical, fluorescence. 1-phosphatidylinositol 4,5-bisphosphate phosphodiesterase beta-3 (Homo sapiens), Q01970. Purified PLC-beta3, fluorogenic substrate. inhibition, % at 12.2 µM. 0.18% of 370,000 active; in the data active = inhibition above about 11%;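 note: 0% = median of compound wells on plate and 100% = full blocker control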
PLCgamma1 ctr – PLC-gamma1 enzyme inhibitors, counter-screen for PLC-beta3 inhibitor project, biochemical, fluorescence; shares compounds with PLCg1 inh; purified PLC-gamma1, fluorogenic substrate; inhibition, % at 12.3 µM; 3.1% of 3,300 active; AID 743258, 2014
PLCb3 confirm – PLC-beta3 inhibitor confirmation, biochemical, fluorescence, purified enzyme; shares compounds with PLCg1 inh; fluorogenic substrate fluorescence; inhibition, % at 12.3 µM; 1% of 3,300 active; in the data active = inhibition above about 11%
Starred values were filed as active, the others as inactive; nt = not tested or not shown. Cut-off read from the data, not from the text of the source, unless noted: active = inhibition above about 9.5%; inactive = the rest.

SMILES	HGIII-sPLA2 inh	ASAP1 inh	ARFGAP1 inh	PLCg1 inh	PLC-beta3 inh	PLCgamma1 ctr	PLCb3 confirm
CCOC(=O)c1c(NC(=S)N2CCN(C)CC2)sc(C)c1-c1ccccc1	-10	0	-2	11*	-3	-7	-4
Cc1c(C(=O)O)cccc1-c1ccc(C=O)o1	6	2	14	11*	9	-6	-4
COc1cc(NC(=O)c2[nH]c(C)c(C(C)=O)c2C)c(OC)cc1Cl	6	nt	nt	-2	-8	nt	nt
CCOc1cc(C(=O)N2CCC(CC3CC(c4ccccc4)=NO3)(C(=O)NCc3ccc(OC)cc3)CC2)cc(OCC)c1OCC (stereo not given)	-22	21	-4	-1	4	nt	nt
O=C1C=C(c2ccc3ncccc3c2)C[C@@H](c2ccc(Cl)cc2)C1	-17	14	5	11*	0	0	-1
O=C(c1ccccc1)c1ccc(OCC(O)CN2CCN(S(=O)(=O)N3CCCCC3)CC2)cc1 (stereo not given)	-8	14	0	3	1	nt	nt
Cc1cccnc1NC(=O)c1ccc(S(=O)(=O)N2CCCCC2)cc1	4	-7	2	11*	3	-3	6
COc1cccc(/C=N/N2CCN(C)CC2)c1	-2	-4	19	0	-2	nt	nt
O=C(Nc1ccccc1N1CCN(C(=O)c2ccc(Cl)cc2)CC1)c1cccc(F)c1	-8	0	5	12*	-6	-1	-1
O=C(Nc1ccncc1)c1cccc(S(=O)(=O)N2CCCC2)c1	2	3	-3	10*	-3	-2	-3
CCOC(=O)N1C(=O)C[C@](Sc2ccc(OC)cc2)(C(=O)N2CCOCC2)[C@H]1c1ccc(OC)cc1	0	nt	nt	0	1	nt	nt
CCc1c(-c2ccccc2Br)ncn1CCc1ccccc1OC	3	-8	-13	0	-3	nt	nt
c1coc(CN2CN=C(Nc3nc4ccccc4s3)NC2)c1	-3	13	-7	9.7*	3	1	3
Cc1cc(C)c2c(=O)[nH]n(C3CCCCCC3)c2n1	2	4	16	-4	-8	nt	nt
O=C(Cn1cnc2ccccc2c1=O)Nc1ccc2c(c1)OCCO2	-2	10	5	1	1	nt	nt
COC1CCN(C(=O)c2cc(COc3ccc(-n4cncn4)cc3)on2)CC1	1	8	-2	0	-4	nt	nt
O=C(NC(=S)Nc1ccc(Cc2ccncc2)cc1)c1ccccc1F	5	-2	-1	15*	-4	-4	-4
CCOc1ccc(NC(=S)Nc2ccc(Br)cc2Cl)cc1	6	-9	14	4	3	nt	nt
COc1ccc(S(=O)(=O)NCc2ccc(C(=O)NCCN(C)Cc3ccccc3)cc2)cc1	-14	7	-2	9.8*	7	-10	-2
CC1CCCCN1S(=O)(=O)c1ccc(N(C(=O)c2cnccn2)C(C(=O)NC2CCCCC2)c2cccs2)cc1 (stereo not given)	-6	-6	-2	12*	3	-7	-3
C/C(=N\NC(=O)CSc1nnc(-c2ccccc2)n1-c1ccc(C)cc1)c1ccc(-c2ccccc2)cc1	3	nt	nt	-4	3	nt	nt
S=c1[nH]nc(Nc2ccc(Cl)cc2)s1	14	-9	-9	1	-5	nt	nt
Cc1cc(NC(=O)COc2ccccc2C(N)=O)no1	11	-5	-6	9.5*	4	-1	4
COc1ccccc1CNC(=O)NNC(=O)CCn1nc(C)c([N+](=O)[O-])c1C	2	nt	nt	1	3	nt	nt
COc1ccc(F)cc1Cn1nc(C(=O)O)c2ccccc2c1=O	6	-4	4	12*	1	5	2
SMILES	HGIII-sPLA2 inh	ASAP1 inh	ARFGAP1 inh	PLCg1 inh	PLC-beta3 inh	PLCgamma1 ctr	PLCb3 confirm
CN1[C@@H](Cc2ccccc2)COc2cc(N3CCCC3)ccc2S1(=O)=O	-3	nt	nt	-1	-2	nt	nt
Cc1ccccc1CS(=O)(=O)Cc1ccc(C(=O)Nc2cccc(Cl)c2F)o1	-23	nt	nt	-1	-4	nt	nt
CCCCN(CCCC)C(=S)N/N=C/c1c(C)[nH]n(-c2ccccc2)c1=O	11	9	10	9.9*	5	-9	-21
CCOC(=O)NC(=O)c1cn(Nc2ncc(Cl)cc2C(F)(F)F)c(=O)[nH]c1=O	16	-9	-1	0	-8	nt	nt
O=C(NCc1ccco1)c1ccc(CNc2c(N3CCCCC3)c(=O)c2=O)cc1	1	4	2	5	11*	1	2
COc1ccc(CN2CCN(C)CC2)cc1OCc1ccccc1	9	12	6	11*	4	-3	-2
CC(C)C(NC(=O)c1ccccc1)C(=O)OCC(=O)N1CCN(c2ccccc2)CC1 (stereo not given)	-6	-8	-18	11*	-6	-1	0
Cc1cccc(NC(=O)N2CCCC2C(=O)NCc2cccs2)c1 (stereo not given)	1	7	1	12*	5	-4	1
CCCC(=O)OC[C@H]1CN(C2CCCC2)S(=O)(=O)c2c(Oc3ccc(F)cc3OC)cccc2O1	-10	3	10	0	2	nt	nt
COc1cccc(/C=C/C(=O)OCCN2C(=O)c3ccccc3C2=O)c1	-3	2	-2	-7	-15	nt	nt
Cn1c(=O)n(Cc2ccc(Cl)cc2)c(=O)c2c1nc1n2CCN1Cc1ccco1	5	8	3	11*	-1	-3	-6
CCOc1ccc(-n2c(COc3ccc(Cl)cc3)nnc2SCC(=O)Nc2ccc(OCc3ccccc3)cc2)cc1	-6	nt	nt	0	4	nt	nt
C=CCN1C(=O)c2n[nH]c(COC)c2C1c1ccc(F)cc1 (stereo not given)	4	3	10	-2	-3	nt	nt
CCN1C(=O)/C(=C2\SC(=S)N(c3c(C)n(C)n(-c4ccccc4)c3=O)C2=O)c2ccccc21	7	-4	-7	7	11*	-1	-1
